From ChEMBL document CHEMBL4680118, “Cerpegin-derived furo[3,4-c]pyridine-3,4(1H,5H)-diones enhance cellular response to interferons by de novo pyrimidine biosynthesis inhibition” (Eur J Med Chem, 2020)
Active and inactive are the calls of the source. The calls are words filed in the database; no cut-off is given here.

Columns and labels:
[1] = molecular target: T1, Dihydroorotate dehydrogenase (quinone), mitochondrial (Homo sapiens, UniProt Q02127); test: Inhibition of DHODH in human HEK293 cells transfected with ISRE-luciferase reporter gene assessed as increase in 250 IU/ml IFN-alpha stimulated […] mRNA expression at 80 uM measured after 16 hrs by RT-qPCR analysis relative to control; assay type: cell-based
T1 sequence (Q02127 whole entry): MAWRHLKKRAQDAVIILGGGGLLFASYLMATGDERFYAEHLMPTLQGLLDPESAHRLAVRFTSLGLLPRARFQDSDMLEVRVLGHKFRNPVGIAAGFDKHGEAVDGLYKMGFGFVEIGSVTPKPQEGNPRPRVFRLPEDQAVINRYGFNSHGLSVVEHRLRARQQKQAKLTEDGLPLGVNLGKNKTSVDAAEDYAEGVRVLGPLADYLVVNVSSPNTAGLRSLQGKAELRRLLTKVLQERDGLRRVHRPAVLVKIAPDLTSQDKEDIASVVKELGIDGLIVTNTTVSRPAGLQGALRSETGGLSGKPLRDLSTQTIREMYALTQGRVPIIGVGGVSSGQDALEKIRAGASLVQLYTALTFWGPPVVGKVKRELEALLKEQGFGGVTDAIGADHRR
In short: (§1)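 ISRE-Luc HEK cells co-treated with increasing IFN-α concentrations and DMSO or compound (80 µM) for 16 h. Total RNA extracted from 2×10^5 cells with DNase step; qPCR 35 cycles. CT values normalized to RPL13A and unstimulated controls (2^-ΔΔCT), expressed as fold change versus DMSO alone. Three independent experiments; two-way ANOVA with Bonferroni.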

[2] = molecular target: T1, Dihydroorotate dehydrogenase (quinone), mitochondrial; test: Inhibition of DHODH in human HEK293 cells transfected with ISRE-luciferase reporter gene assessed as increase in 125 IU/ml IFN-alpha stimulated MX2 mRNA expression at 80 uM measured after 16 hrs by RT-qPCR analysis relative to control; assay type: cell-based; in short: as §1
[3] = molecular target: T1, Dihydroorotate dehydrogenase (quinone), mitochondrial; test: Inhibition of DHODH in human HEK293 cells assessed as increase in 250 IU/ml IFN-alpha stimulated ISG15 mRNA expression at 80 uM measured after 16 hrs by RT-qPCR analysis relative to control; assay type: cell-based; in short: as §1
[4] = molecular target: T1, Dihydroorotate dehydrogenase (quinone), mitochondrial; test: Inhibition of DHODH in human HEK293 cells transfected with ISRE-luciferase reporter gene assessed as increase in 125 IU/ml IFN-alpha stimulated PML mRNA expression at 80 uM measured after 16 hrs by RT-qPCR analysis relative to control; assay type: cell-based; in short: as §1
[5] = molecular target: T1, Dihydroorotate dehydrogenase (quinone), mitochondrial; test: Inhibition of DHODH in […] treated with R848 stimulated cell supernatant assessed as increase in IFN-gamma-containing conditioned supernatant-stimulated cellular response at 80 uM measured after 24 hrs by luciferase reporter gene assay; assay type: cell-based
In short: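 Donor PBMCs were activated for 24 h with R848 at 5 µg/ml, and the supernatants (containing IFN-γ) were collected. HEK-293 ISRE-Luc reporter cells, not PBMCs, were then stimulated with these supernatants diluted 1/8 to 1/64, in the presence of DMSO or compound at 80 μM. Luciferase was read at 24 h and normalized to cells given the 1/8 dilution. Three independent experiments; two-way ANOVA with Bonferroni.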

[6] = molecular target: T1, Dihydroorotate dehydrogenase (quinone), mitochondrial; test: Inhibition of DHODH in human HEK293 cells transfected with ISRE-luciferase reporter gene assessed as increase in 125 IU/ml IFN-alpha stimulated […] mRNA expression at 80 uM measured after 16 hrs by RT-qPCR analysis relative to control; assay type: cell-based; in short: as §1
[7] = molecular target: T1, Dihydroorotate dehydrogenase (quinone), mitochondrial; test: Inhibition of DHODH in human HEK-293 cells transfected with ISRE-luciferase reporter gene assessed as increase in IFN-alpha mediated cellular response at 80 uM in presence of DHO measured after 24 hrs by luciferase reporter gene assay; assay type: cell-based; details: HEK293
In short: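 ISRE-Luc HEK-293 cells exposed to increasing IFN-α concentrations with DMSO or compound (80 µM), supplemented with uridine (125 µM) or with 3 mM orotate or DHO. Reporter luciferase read after 24 h, normalized to DMSO + IFN-α 250 IU/ml. Means ± SD of three independent experiments; two-way ANOVA.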

[8] = molecular target: T1, Dihydroorotate dehydrogenase (quinone), mitochondrial; test: Inhibition of DHODH in human HEK-293 cells transfected with ISRE-luciferase reporter gene assessed as increase in IFN-alpha mediated cellular response at 6 to 178 uM after 24 hrs by luciferase reporter gene assay; assay type: cell-based; details: HEK293, dose 6-178 µM
[9] = molecular target: T1, Dihydroorotate dehydrogenase (quinone), mitochondrial; test: Inhibition of DHODH in HEK293 cells assessed as reduction in number of viable cells at 6 to 193 uM measured upto 72 hrs by Celltiter-Glo assay; assay type: cell-based; details: dose 6-193 µM, time hrs <=72
In short: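 HEK-293 ISRE-Luc cells in DMEM with 10% FCS at 37°C, 5% CO2, treated with compound or DMSO; viable cells quantified by ATP content (CellTiter-Glo luminescence) after 24, 48 and 72 h. Expressed as percent of untreated cells at t = 0 h; means ± SD of two independent experiments.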

[10] = molecular target: T1, Dihydroorotate dehydrogenase (quinone), mitochondrial; test: Inhibition of DHODH in human HEK293 cells transfected with ISRE-luciferase reporter gene assessed as increase in 30 IU/ml IFN-alpha stimulated IFIT5 mRNA expression at 80 uM measured after 16 hrs by RT-qPCR analysis relative to control; assay type: cell-based; in short: as §1
[11] = molecular target: T1, Dihydroorotate dehydrogenase (quinone), mitochondrial; test: Inhibition of DHODH in human HEK-293 cells transfected with ISRE-luciferase reporter gene assessed as increase in IFN-alpha mediated cellular response after 24 hrs by luciferase reporter gene assay; details: read-out: EC50
[12] = molecular target: T1, Dihydroorotate dehydrogenase (quinone), mitochondrial; test: Inhibition of DHODH in human HEK293 cells assessed as increase in gammaH2AX phosphorylation measured after 24 hrs by immunostaining based flow cytometry; assay type: cell-based
In short: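 Cells treated 24 h with compound (80 µM), harvested, trypsinized, fixed 30 min in 4% PFA, permeabilized 5 min. Stained with anti-γH2AX mouse monoclonal (1/400) or isotype control, 45 min at 4°C, then Alexa Fluor 488 anti-mouse secondary (1/500) 45 min at 4°C. Analysed by flow cytometry; means ± SD of three independent experiments.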

[13] = molecular target: T1, Dihydroorotate dehydrogenase (quinone), mitochondrial; test: Inhibition of DHODH in human HEK293 cells transfected with ISRE-luciferase reporter gene assessed as increase in 30 IU/ml IFN-alpha stimulated DDX58 mRNA expression at 80 uM measured after 16 hrs by RT-qPCR analysis relative to control; assay type: cell-based; in short: as §1
[14] = molecular target: T1, Dihydroorotate dehydrogenase (quinone), mitochondrial; test: Inhibition of DHODH in human HEK293 cells transfected with ISRE-luciferase reporter gene assessed as increase in 30 IU/ml IFN-alpha stimulated ISG15 mRNA expression at 80 uM measured after 16 hrs by RT-qPCR analysis relative to control; assay type: cell-based; in short: as §1
[15] = molecular target: T1, Dihydroorotate dehydrogenase (quinone), mitochondrial; test: Inhibition of DHODH in human HEK293 cells assessed as reduction in intracellular pyrimidine level measured after 24 hrs by HPLC coupled spectrophotometry; assay type: cell-based
In short: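 HEK-293 cells plated at 1×10^6 per well, treated 24 h later with compound (80 µM final) or DMSO for 24 h. Pellets deproteinized with 6% perchloric acid, neutralized with Na2CO3, analysed by C18 HPLC at 45°C with ion-pair phosphate/MeOH gradient, detected at 254 nm against reference nucleoside calibration curves. Normalized to viable cell number and DMSO controls.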

[16] = molecular target: T1, Dihydroorotate dehydrogenase (quinone), mitochondrial; test: Inhibition of DHODH in human HEK293 cells transfected with ISRE-luciferase reporter gene assessed as increase in 250 IU/ml IFN-alpha stimulated IFIT1 mRNA expression at 80 uM measured after 16 hrs by RT-qPCR analysis relative to control; assay type: cell-based; in short: as §1
[17] = molecular target: T1, Dihydroorotate dehydrogenase (quinone), mitochondrial; test: Inhibition of DHODH in human HEK293 cells transfected with ISRE-luciferase reporter gene assessed as increase in 250 IU/ml IFN-alpha stimulated IFIT3 mRNA expression at 80 uM measured after 16 hrs by RT-qPCR analysis relative to control; assay type: cell-based; in short: as §1
[18] = molecular target: T1, Dihydroorotate dehydrogenase (quinone), mitochondrial; test: Inhibition of DHODH in human HEK293 cells transfected with ISRE-luciferase reporter gene assessed as increase in 60 IU/ml IFN-alpha stimulated IFIT2 mRNA expression at 80 uM measured after 16 hrs by RT-qPCR analysis relative to control; assay type: cell-based; in short: as §1

- fold change (FC) [1]: 143
- fold change (FC) [2]: 20
- fold change (FC) [3]: 226
- fold change (FC) [4]: 5
- Activity [5]: Active
- fold change (FC) [6]: 117
- Activity [7]: Active
- Activity [8]: Active
- fold change (FC) [10]: 3
- EC50 [11]: 44 µM
- Activity [12]: Active
- fold change (FC) [13]: 16
- fold change (FC) [14]: 21
- inhibition [15]: Active
- fold change (FC) [16]: 145
- fold change (FC) [17]: 129
- fold change (FC) [18]: 61
SMILES: O=C1OC2(CCCCC2)c2ccn(C3CC3)c(=O)c21
- inhibition [9]: Active
